Experimental data published in ChEMBL document CHEMBL3091335, “Design and synthesis of potent and selective P2X₃ receptor antagonists derived from PPADS as potential pain modulators” (Eur J Med Chem, 2013).
Positions count from the first letter of the chain named.

What was measured:
P2X purinoceptor 1 [1] = molecular target: T1, P2X purinoceptor 1 (Rattus norvegicus, UniProt P47824); test: Antagonist activity at recombinant rat P2X1 receptor expressed in Xenopus oocytes assessed as ion flux stimulation; assay type: cell-based
T1 sequence (P47824 whole entry): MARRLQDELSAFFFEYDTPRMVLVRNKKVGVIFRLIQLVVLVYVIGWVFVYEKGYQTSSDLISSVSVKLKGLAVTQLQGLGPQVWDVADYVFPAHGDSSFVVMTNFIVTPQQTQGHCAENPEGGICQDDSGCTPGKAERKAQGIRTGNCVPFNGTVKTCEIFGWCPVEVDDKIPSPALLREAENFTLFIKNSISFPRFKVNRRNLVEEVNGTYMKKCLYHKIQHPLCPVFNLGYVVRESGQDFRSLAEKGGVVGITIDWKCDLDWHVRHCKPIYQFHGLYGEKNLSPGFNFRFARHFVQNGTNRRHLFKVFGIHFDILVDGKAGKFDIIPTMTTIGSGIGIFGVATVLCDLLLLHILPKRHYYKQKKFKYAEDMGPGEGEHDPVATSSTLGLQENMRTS

P2X purinoceptor 1 [2] = molecular target: T2, P2X purinoceptor 1 (Mus musculus, UniProt P51576); test: Antagonist activity at recombinant mouse P2X1 receptor expressed in Xenopus oocytes assessed as inhibition of ATP-induced ion current preincubated for 20 mins followed by ATP addition by two-electrode voltage clamp assay; assay type: cell-based
T2 sequence (P51576 whole entry): T1 sequence (P47824 whole entry) with D60G, V108M, T113A, R180H, Q223L, N231S, K260E, H314R, H381R, V384A
In short: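 Defolliculated Xenopus oocytes were injected with mP2X1 or hP2X3 cRNA (40 nL), held 24 h at 18 °C in Barth's solution, then stored at 4 °C for up to 12 days. Two-electrode voltage clamp was run at Vh −70 mV in HEPES/BaCl2 buffer at pH 7.5. ATP was superfused for 60–120 s with 20 min washout. Currents were normalized to the ATP response, giving % inhibition or IC50 from inhibition curves; mean ± SEM, n≥3.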

P2X purinoceptor 7 [3] = molecular target: T3, P2X purinoceptor 7 (Homo sapiens, UniProt Q99572); test: Antagonist activity at recombinant human P2X7 receptor assessed as inhibition of BzATP-mediated Yo-Pro uptake measured for 1 hr by FLIPR assay
T3 sequence (Q99572 whole entry): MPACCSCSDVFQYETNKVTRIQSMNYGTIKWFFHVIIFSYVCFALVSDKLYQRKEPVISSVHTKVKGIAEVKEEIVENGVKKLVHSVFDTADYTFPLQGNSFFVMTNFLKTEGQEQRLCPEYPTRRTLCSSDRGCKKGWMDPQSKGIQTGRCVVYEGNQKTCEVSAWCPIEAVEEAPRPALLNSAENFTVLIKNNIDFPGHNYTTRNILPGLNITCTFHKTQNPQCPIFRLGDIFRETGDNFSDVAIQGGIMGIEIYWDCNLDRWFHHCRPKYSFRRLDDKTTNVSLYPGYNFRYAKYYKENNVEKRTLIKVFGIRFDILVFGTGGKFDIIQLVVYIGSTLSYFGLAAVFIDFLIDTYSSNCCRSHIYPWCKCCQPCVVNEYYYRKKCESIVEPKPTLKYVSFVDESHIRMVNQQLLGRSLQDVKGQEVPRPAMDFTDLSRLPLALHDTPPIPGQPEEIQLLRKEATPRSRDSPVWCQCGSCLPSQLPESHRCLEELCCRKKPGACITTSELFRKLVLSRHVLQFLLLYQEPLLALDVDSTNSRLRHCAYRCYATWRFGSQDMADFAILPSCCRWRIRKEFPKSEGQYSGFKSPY

P2X purinoceptor 7 [4] = molecular target: T3, P2X purinoceptor 7; test: Antagonist activity at human P2X7 receptor expressed in HEK293 cells assessed as inhibition of BzATP-induced accumulation of ethidium+ after 120 mins by fluorescence assay; assay type: cell-based

| IC50 (P2X purinoceptor 1 [1]) [nM] | IC50 (P2X purinoceptor 1 [2]) [nM] | IC50 (P2X purinoceptor 7 [3]) [nM] | IC50 (P2X purinoceptor 7 [4]) [nM] | Structure (SMILES) |
| --- | --- | --- | --- | --- |
| 43 | 30 |  |  | Cc1nc(/N=N/c2ccc(C(=O)O)cc2)c(COP(=O)(O)O)c(C=O)c1O |
|  |  | 210 | 158 | CN([C@@H](Cc1ccc(OS(=O)(=O)c2cccc3cnccc23)cc1)C(=O)N1CCN(c2ccccc2)CC1)S(=O)(=O)c1cccc2cnccc12 |
